Assay outcomes deposited in PubChem by The Scripps Research Institute Molecular Screening Center.
Most compounds without a hit are left out; they make up all but 4.6% or so of the library.
CHO parental Ca – signal in parental CHO cells, OX1R antagonist counter-screen | inhibition, % at 5.6 µM | hit rate 0.63% among 330,000 | parental CHO-K1, ATP-induced calcium, Fluo-8 fluorescence;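 active means inhibition above that plate's mean sample inhibition plus 3 SD, cut at about 26% in these data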;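 further: 0% = ATP-challenged DMSO wells and 100% = DMSO wells without ATP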
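material = parental CHO cells | also added = ATP as calcium-mobilizing challenge | dosing = single point at 5.6 µM | detection = intracellular calcium via Fluo-8 no-wash fluorescent dye | read-out = % inhibition | benchmarks = low control ATP plus DMSO, high control DMSO only | repeats = one well per compound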
TAAR1 antag – antagonists of human TAAR1. Q96RJ0. CHO RD-HGA16 TAAR1, Fluo-8 calcium fluorescence, antagonist. inhibition, % at 3 µM. hit rate 1.5% among 360,000;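 active means inhibition above a per-plate cutoff, the mean inhibition of test compounds on that plate plus 3 SD, cut at about 49% in these data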;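 further: 0% = DMSO plus EC80 beta-PEA response and 100% = DMSO alone without agonist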
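System: RD-HGA16 CHO cells with stable hTAAR1 and Gα16 | Probe or stimulus: EC80 β-phenethylamine stimulus | Dosing: 3 µM, single point | Times: Dye loading 75 min at 37 °C, then 30 min room temperature | Measured by: Fluo-8 calcium-sensitive fluorescence | Read-out basis: % inhibition of agonist calcium response | Replicates: n of 1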
GPR7 antag – human neuropeptides B/W receptor 1 antagonism; hit rate 1.1% among 290,000; inhibition, % at 4.4 µM; AID 1861; P48145; GPR7-expressing cells, fluorescence antagonist assay; in the data active means inhibition above about 16%, passing the limit was not always enough;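 further: cells stimulated with the agonist NPW; 0% = agonist with vehicle and 100% = vehicle without agonist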
TAAR1 agonist – human TAAR1 agonism; Q96RJ0; CHO RD-HGA16 TAAR1, Fluo-8 calcium fluorescence; vehicle wells 0%, saturating PEA agonist 100%; activation, % at 3 µM; hit rate 0.99% among 360,000;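 active means activation above the mean activation of all test compounds in the run plus 3 SD, cut at about 38% in these data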
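System: CHO RD-HGA16 cells carrying human TAAR1 plus Gα16; Incubation: 17-24 h seeding, 75 min 37 °C dye, 30 min RT; Measured by: Fluo-8 fluorescence, 5 s baseline then 140 s kinetic read; Control set: DMSO and PEA EC100; Replication: single well for each compound.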
OX1R antag-1 – blocks the human orexin 1 receptor; CHO/OX1R cells, Fluo-8 calcium fluorescence, orexin A; inhibition, % at 5 µM; hit rate 0.43% among 330,000;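 active means inhibition above its plate's threshold, mean inhibition of all tested compounds on the plate plus 3 SD, cut at about 37% in these data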;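 further: 0% = orexin A challenge wells and 100% = SB-334867-A antagonist wells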
Target sequence (O43613 whole entry, looked up): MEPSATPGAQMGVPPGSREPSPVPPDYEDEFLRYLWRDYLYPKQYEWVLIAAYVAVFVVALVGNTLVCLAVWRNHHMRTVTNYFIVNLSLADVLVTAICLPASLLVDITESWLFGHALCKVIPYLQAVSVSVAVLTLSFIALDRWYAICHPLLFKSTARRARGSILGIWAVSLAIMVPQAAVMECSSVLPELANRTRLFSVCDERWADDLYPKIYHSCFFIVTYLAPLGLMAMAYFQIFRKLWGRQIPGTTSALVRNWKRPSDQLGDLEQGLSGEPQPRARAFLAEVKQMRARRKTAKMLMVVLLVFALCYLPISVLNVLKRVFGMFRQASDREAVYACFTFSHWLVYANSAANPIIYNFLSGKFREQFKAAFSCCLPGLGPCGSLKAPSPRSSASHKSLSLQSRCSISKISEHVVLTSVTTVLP
OX1R antag-2 – antagonists of human orexin 1 receptor (OX1R) | AID 485270 | OX1R-expressing cells, FRET antagonist read-out | hit rate 1.8% among 330,000 | inhibition, % at 6.6 µM | O43613; in the data active means inhibition mostly above about 38%, no sharp cut-off; inactive means mostly below about 40%;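 further: 0% = agonist challenge alone and 100% = reference antagonist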
Numbers without * were called inactive; nt = no result shown.

SMILES	CHO parental Ca	TAAR1 antag	GPR7 antag	TAAR1 agonist	OX1R antag-1	OX1R antag-2
CC(C)C[C@H]1C(=O)N2CCC[C@H]2[C@]2(O)O[C@](NC(=O)C3C=C4c5cccc6[nH]c(Br)c(c56)C[C@H]4N(C)C3)(C(C)C)C(=O)N12 (some centres undefined)	-17.6	25.6	nt	3.0	-6.8	58.1*
COC(=O)[C@]12C[C@H](CC(=O)N3CCOCC3)C(=O)N(CCC3=CCCCC3)C1=C[C@H](COCc1ccccc1)O[C@@H]2C	nt	-38.1	nt	3.3	nt	nt
CC(=O)OCCCNc1cc(Sc2ccc(Cl)cc2)c2nonc2c1[N+](=O)[O-]	2.0	-11.0	-10.4	2.5	15.8	8.7
CN1CCN(CC(=O)Nc2nc(-c3ccccc3)cs2)CC1	5.0	-13.7	-0.1	-1.1	-9.8	9.1
Cc1ccc(C(=O)NNC(=O)c2cccc(C)c2)cc1	5.0	1.8	-12.7	4.0	-5.1	9.5
CCN(CC)CCNC(=O)c1ccc(NCN2C(=O)NC(c3ccccc3)(c3ccccc3)C2=O)cc1	nt	-14.0	nt	4.2	nt	nt
Cc1cc(C)cc(N(CC(=O)NCc2ccc(F)cc2)C(=O)c2snc(C(N)=O)c2N)c1	-14.7	17.0	2.3	40.8*	-23.4	8.7
FC(F)(F)c1cccc(NC(=S)N2CCN(c3cccc(C(F)(F)F)c3)CC2)c1	69.5*	32.0	-5.1	4.9	-5.8	16.4
COc1ccc(-c2noc(CCCC(=O)NCCc3ccccc3)n2)cc1OC	-10.5	3.4	-6.2	58.3*	-29.9	15.2
O=C1CCCCCN1C(=O)c1ccccc1	nt	1.2	nt	0.8	nt	nt
O=C(NC1CCCCC1)C(c1ccccc1)n1c(=O)c(-c2ccco2)nc2ccccc21 (centres undefined)	nt	11.9	nt	0.6	nt	nt
COc1ccc(N2CCN(C(=O)CCCCCn3c(=S)[nH]c4ccc(N5CCOCC5)cc4c3=O)CC2)cc1	nt	56.1*	nt	8.8	nt	nt
Clc1ccc(-n2ncc3c(NCC4CCCO4)ncnc32)cc1 (centres undefined)	-5.9	53.3*	3.8	10.4	-12.2	12.5
CCOc1ccc(CCNC(=O)c2ccc(OCc3c(C)noc3C)cc2)cc1OCC	-25.4	42.7	nt	11.5	-30.1	14.8
O=C(/C=C/c1ccccc1)NC(=S)Nc1ccc(N2CCOCC2)cc1	-21.0	53.7*	7.3	5.8	-16.4	24.7
O=C(Nc1ccc(Cl)c(Cl)c1)Oc1ccc(NC(=O)c2ccco2)cc1	42.1*	34.8	2.6	22.8	38.1	31.9
CN(C)C(=O)c1cccc(-c2cccc(-c3nc(C(=O)NCc4ccccc4)cc4c3[C@H](CCO)N(S(=O)C(C)(C)C)C4)c2)c1 (some centres undefined)	nt	-3.4	nt	-0.6	nt	nt
COc1cccc(/C=C(/C(=O)OCC(=O)NC2CCCC(C)C2C)c2ccccc2)c1 (centres undefined)	65.3*	40.0	-11.8	1.3	-8.8	7.4
CC(C)(C)OC(=O)NCCCCCNC(=O)c1nc[nH]c1C(=O)N1CCN(c2ccccc2)CC1	-11.7	49.7*	nt	20.6	-6.0	8.4
O=C(NCCCN1CCOCC1)C(=O)N/N=C/c1cccc2ccccc12	-31.5	-31.5	-6.1	1.1	0.2	49.0*
CC1CCN(C(=O)c2ncn3c2C(=O)NC[C@H]3C)CC1	nt	-10.0	nt	0.7	nt	nt
Cc1ccc(N=C(NOCc2ccc(Cl)cc2Cl)c2nonc2N)c(C)c1	-14.5	56.6*	21.1	5.1	0.2	2.0
CC(=O)Nc1ccc(N=Cc2c(O)c(C(=O)Nc3ccccc3)cc3ccccc23)cc1	31.2*	21.7	-1.7	31.4	9.6	12.4
O=C1Cc2cccc(=O)c(O)c2C(=O)O1	nt	-14.0	nt	1.7	nt	nt
CCOc1ccc2[nH]c3c(N4CCc5ccccc5C4)ncnc3c2c1	-15.7	-8.5	-8.6	0.7	-9.1	13.5
SMILES	CHO parental Ca	TAAR1 antag	GPR7 antag	TAAR1 agonist	OX1R antag-1	OX1R antag-2
Cc1ccc(C(=O)NCCOc2cccc3cccnc23)cc1Cl	-20.2	-23.2	-14.6	24.3	-26.7	30.9
CCN(CC)c1ccc(/C=N/NC(=O)OC)c(O)c1	-21.5	30.7	-1.2	0.9	-7.2	25.9
C=CCn1c(-c2csc(-c3ccc(OC)c(OC)c3)n2)n[nH]c1=S	72.2*	-15.7	-6.9	0.2	-9.4	31.9
COc1cc(C(=O)NCc2cccnc2)ccc1OCC(=O)Nc1cccc(C(F)(F)F)c1	43.0*	32.1	nt	10.1	28.8	24.6
N=c1oc2c3c4c(cc2cc1C(=O)Nc1ccccc1)CCCN4CCC3	62.4*	nt	-3.5	nt	94.2*	95.0*
CSc1ccc(S(=O)(=O)NCC(=O)OCC(=O)N2CCCC2=O)cc1[N+](=O)[O-]	0.2	7.0	nt	1.6	-4.3	55.5*
CCN(CC)c1ccc(CNc2ccc3c(c2)ncn3CC)cc1	46.0*	-6.0	-18.8	6.1	-0.3	-9.2
COc1ccc(C2SCCN2S(=O)(=O)c2ccc(F)cc2)cc1OC (centres undefined)	-16.0	6.5	-16.2	4.8	-9.5	37.2*
CCC[C@@H](CN[C@@H](CNC)C(C)C)NCCCCc1ccccc1	-11.1	-12.7	8.2	13.9	-23.9	35.3
C=CCNc1nc2c(c(=O)n(C)c(=O)n2C)n1Cc1ccc(F)cc1	40.1*	14.8	-6.3	2.7	-30.8	29.4
CCc1ccc(OCC(=O)Nc2ccc(-c3cc4ccccc4oc3=O)c(OC)c2)cc1	39.8*	15.3	-7.2	1.1	10.0	28.0
Nc1ccccc1S(=O)(=O)c1ccccc1N	3.3	-3.3	-2.0	7.8	3.8	6.2
O=C(NCc1cccc(Cl)c1)c1cccc2c(-c3cccnc3)coc12	nt	55.3*	nt	6.1	nt	nt
Cc1cc2c(cc1C)CSC(c1ccccc1O)SC2	59.3*	66.0*	-2.5	28.4	21.1	19.4
C#Cc1cccc(Nc2nc(NCc3ccccc3OC)nc3ccsc23)c1	nt	51.6*	nt	5.1	nt	nt
COc1cccc(-c2nc(NCC3CCCO3)c3ccccc3n2)c1O (centres undefined)	-13.3	44.8	-2.5	12.6	-25.9	24.5
Cc1cc2c(cc1C)-n1nnnc1C(N1CCCNCC1)C(=O)N2 (centres undefined)	nt	1.1	nt	1.7	nt	nt
O=C(NC1=NCCS1)c1ccc([N+](=O)[O-])cc1Cl	-8.5	1.5	-3.9	10.4	-1.7	49.4*
COCCn1c(SCC(=O)N2CCCCC2)nc2c(c1=O)SC(C)C2 (centres undefined)	100.2*	6.9	-1.9	-0.8	-20.9	14.7
COc1ccc(C(O)c2nc(-c3cccc4cccnc34)cs2)cc1 (centres undefined)	nt	-2.7	nt	1.0	nt	nt
Cc1cc2c(c(=O)o1)[C@@]1(C(=O)N(c3ccccc3)c3ccccc31)C1=C(CCCC1=O)O2	nt	8.9	nt	0.2	nt	nt
CC1=C/C(=N\OS(=O)(=O)c2ccccc2)C(C)=CC1=O	82.0*	nt	72.8*	nt	93.0*	102.3*
